Results published in ChEMBL document CHEMBL1145983, “Novel indolyl aryl sulfones active against HIV-1 carrying NNRTI resistance mutations: synthesis and SAR studies” (J Med Chem, 2003).

Legend:
[1] = test system: MT4; experiment: Cytotoxicity, reducing the vaiability of mock-infected cells; assay type: functional; settings: Homo sapiens
[2] = test system: Human immunodeficiency virus 1; experiment: Anti-HIV activity protecting MT-4 cells from HIV-1 induced cytopathogenicity; assay type: functional, organism-based; settings: Human immunodeficiency virus 1, MT4
[3] = test system: Human immunodeficiency virus 1; experiment: Selectivity ratio of CC50/EC50; assay type: functional
How it was run: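 Ratio of CC50 (MTT viability of mock-infected MT-4 cells) to EC50 (MTT-based 50% protection of HIV-1-infected MT-4 cells from cytopathicity), both determined in parallel.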

[4] = test system: MT-4 (Homo sapiens); experiment: Anti-HIV activity to protect MT-4 cells from cytopathogenicity induced by HIV-1 K103N-Y181C (MTT method)
[5] = test system: C8166; experiment: Anti-HIV activity to reduce the amount of p24 in WT IIIB infected C8166 cells; assay type: functional, cell-based; settings: Homo sapiens
How it was run: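 HIV-1 IIIB came from supernatants of persistently infected H9/IIIB cells; stock 4.5 × 10^6 CCID50/mL. Acutely infected C8166 cells (1 × 10^4/well) were incubated at 37 °C with or without compound dilutions. p24 was measured by immunoenzymatic kit. Value is the concentration reducing p24 by 90%; mean of three experiments.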

[6] = biological target: Human immunodeficiency virus type 1 reverse transcriptase (Human immunodeficiency virus 1, UniProt Q72547); experiment: Activity to inhibit HIV-1 Reverse transcriptase activity in WT IIIB
How it was run: (§1)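 Purified recombinant RT (wt or K103N mutant) assayed for RNA-dependent DNA polymerase activity. Buffer: 50 mM Tris-HCl pH 7.8, 80 mM KCl, 6 mM MgCl2, 1 mM DTT, 0.1 mg/mL BSA. Template:primer was poly(rC)-oligo(dG)12-18 at 0.5 OD260 unit/mL, with [3H]dGTP. Incubated 30 min at 37 °C; acid-insoluble radioactivity counted on glass-fibre filters. IC50 reported as mean of two experiments.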

[7] = biological target: Human immunodeficiency virus type 1 reverse transcriptase (Human immunodeficiency virus 1, UniProt Q72547, K103N); experiment: Activity to inhibit HIV-1 Reverse transcriptase activity in K103N; how it was run: as §1

SMILES | CC50 [1] [µM] | EC50 [2] [nM] | Selectivity index [3] | EC50 [4] [µM] | EC90 [5] [nM] | IC50 [6] [nM] | IC50 [7] [µM]
CCOC(=O)c1[nH]c2ccccc2c1Sc1ccccc1 | > 200 | > 200000 | – | – | – | – | –
NC(=O)c1cc2cc(Cl)ccc2n1S(=O)(=O)c1ccccc1 | > 200 | 66000 | >3 | – | – | – | –
CCOC(=O)c1cc2ccccc2n1S(=O)(=O)c1cc(Cl)ccc1[N+](=O)[O-] | > 100 | > 100000 | – | – | – | – | –
CC(C)OC(=O)c1cn(S(=O)(=O)c2ccccc2)c2ccc(Cl)cc12 | > 200 | > 200000 | – | – | – | – | –
CCOC(=O)c1[nH]c2ccccc2c1S(=O)(=O)c1ccccc1 | 157 | 3700 | 42 | – | – | – | –
NNC(=O)c1[nH]c2ccc(Cl)cc2c1S(=O)(=O)c1ccc(F)cc1 | 44 | 300 | 147 | – | – | – | –
Cc1ccc(S(=O)(=O)c2c(C(N)=O)[nH]c3ccc(Cl)cc23)c(C)c1 | 37 | 4 | 9250 | 10 | – | – | –
NC(=O)c1[nH]c2ccc(Cl)cc2c1Sc1cc(Cl)ccc1N | 33 | 1600 | 20 | – | – | – | –
NC(=O)c1[nH]c2ccccc2c1S(=O)(=O)c1ccccc1 | > 200 | 180 | > 1110 | – | – | – | –
CCOC(=O)c1[nH]c2ccccc2c1Sc1cc(Cl)ccc1N | > 200 | > 200000 | – | – | – | – | –
NNC(=O)c1cc2ccccc2n1S(=O)(=O)c1ccccc1 | > 200 | > 200000 | – | – | – | – | –
NNC(=O)c1[nH]c2ccc(Cl)cc2c1Sc1ccc(Cl)cc1 | 30 | 10000 | 3 | – | – | – | –
CC(C)(C)c1ccc(S(=O)(=O)c2c(C(N)=O)[nH]c3ccc(Cl)cc23)cc1 | 26 | 130 | 200 | – | – | – | –
Cc1cc(C)cc(S(=O)(=O)c2c(C(=O)NN)[nH]c3ccc(Cl)cc23)c1 | > 200 | 100 | >2000 | – | – | – | –
NC(=O)c1[nH]c2ccccc2c1Sc1cc(Cl)ccc1N | 20 | 9000 | 2.2 | – | – | – | –
CCOC(=O)c1[nH]c2ccc(Cl)cc2c1S(=O)(=O)c1ccccc1N | > 200 | > 200000 | – | – | – | – | –
O=S(=O)(c1ccccc1)n1ccc2cc(Cl)ccc21 | 75 | > 75000 | – | – | – | – | –
CC(=O)c1ccc2[nH]c(C(N)=O)c(S(=O)(=O)c3cc(C)cc(C)c3)c2c1 | > 200 | 15 | > 13300 | – | – | – | –
CCOC(=O)c1cn(S(=O)(=O)c2ccccc2)c2ccc(Cl)cc12 | 42 | > 42000 | – | – | – | – | –
NNC(=O)c1[nH]c2ccc(Cl)cc2c1Sc1ccc(F)cc1 | 66 | 5000 | 13 | – | – | – | –
NNC(=O)c1[nH]c2ccc(Cl)cc2c1Sc1ccccc1 | 44 | 500 | 88 | – | – | – | –
NC(=O)c1[nH]c2ccc(Cl)cc2c1Sc1ccc(F)cc1 | 13 | 1400 | 9 | – | – | – | –

SMILES | CC50 [1] [µM] | EC50 [2] [nM] | Selectivity index [3] | EC50 [4] [µM] | EC90 [5] [nM] | IC50 [6] [nM] | IC50 [7] [µM]
NC(=O)c1[nH]c2ccc(Cl)cc2c1S(=O)(=O)c1ccc(Cl)cc1 | > 200 | 11 | >18182 | – | – | – | –
O=S(=O)(c1ccccc1)n1ccc2ccccc21 | 150 | > 150000 | – | – | – | – | –
Cc1cc(C)cc(S(=O)(=O)c2c(C(N)=O)[nH]c3ccc(Br)cc23)c1 | 18 | 2 | 9000 | – | – | – | –
NC(=O)c1cn(S(=O)(=O)c2ccccc2)c2ccc(Cl)cc12 | 200 | > 200000 | – | – | – | – | –
NC(=O)c1[nH]c2ccc(Cl)cc2c1S(=O)(=O)c1ccc(F)cc1 | 17 | 14 | 1214 | – | – | – | –
Cc1ccc(S(=O)(=O)c2c(C(=O)NN)[nH]c3ccc(Cl)cc23)cc1 | > 200 | 50 | >4000 | – | – | – | –
NC(=O)c1[nH]c2ccccc2c1S(=O)(=O)c1cc(Cl)ccc1N | 3.5 | 300 | 11.7 | – | – | – | –
NC(=O)c1[nH]c2ccccc2c1Sc1ccccc1 | 14 | 1400 | 10 | – | – | – | –
CCOC(=O)c1[nH]c2ccc(Cl)cc2c1Sc1cc(Cl)ccc1N | > 200 | 2500 | >80 | – | – | – | –
NC(=O)c1[nH]c2ccc(Cl)cc2c1S(=O)(=O)c1c(Cl)cccc1Cl | 40 | 100 | 400 | – | – | – | –
NC(=O)c1cc2ccccc2n1S(=O)(=O)c1ccccc1 | > 200 | 15000 | – | – | – | – | –
NNC(=O)c1[nH]c2ccccc2c1S(=O)(=O)c1ccccc1 | 133 | 500 | 266 | – | – | – | –
CCOC(=O)c1cc2ccccc2n1S(=O)(=O)c1cc(Cl)ccc1N | 50 | 1800 | 28 | – | – | – | –
CCOC(=O)c1[nH]c2ccc(Cl)cc2c1Sc1ccccc1N | > 200 | 2300 | >87 | – | – | – | –
Cc1ccc(Sc2c(C(N)=O)[nH]c3ccc(Cl)cc23)cc1 | 0.45 | > 450 | – | – | – | – | –
CCOC(=O)c1cc2cc(Cl)ccc2n1S(=O)(=O)c1ccccc1 | > 200 | > 200000 | – | – | – | – | –
CC(C)c1ccc(S(=O)(=O)c2c(C(N)=O)[nH]c3ccc(Cl)cc23)cc1 | > 200 | 80 | >2500 | – | – | – | –
Cc1cc(C)cc(S(=O)(=O)c2c(C(N)=O)[nH]c3ccc(Cl)cc23)c1 | 15 | 4 | 3750 | 0.65 | 2 | 31 | > 5
NNC(=O)c1[nH]c2ccc(Cl)cc2c1S(=O)(=O)c1cc(Cl)ccc1N | 19 | 300 | 63 | – | – | – | –
NC(=O)c1[nH]c2ccc(Cl)cc2c1Sc1ccc(Cl)cc1 | 13 | 3100 | 4 | – | – | – | –
CCOC(=O)c1cc2cc(Cl)ccc2n1S(=O)(=O)c1cc(Cl)ccc1[N+](=O)[O-] | 31 | > 31000 | – | – | – | – | –
CCOC(=O)c1[nH]c2ccccc2c1S(=O)(=O)c1cc(Cl)ccc1N | > 200 | 2500 | >91 | – | – | – | –

SMILES | CC50 [1] [µM] | EC50 [2] [nM] | Selectivity index [3] | EC50 [4] [µM] | EC90 [5] [nM] | IC50 [6] [nM] | IC50 [7] [µM]
NNC(=O)c1[nH]c2ccc(Cl)cc2c1S(=O)(=O)c1ccc(Cl)cc1 | > 200 | 200 | >1000 | – | – | – | –
CCOC(=O)c1cc2cc(Cl)ccc2n1S(=O)(=O)c1cc(Cl)ccc1N | 39 | 8300 | 4.7 | – | – | – | –
NC(=O)c1cn(S(=O)(=O)c2ccccc2)c2ccccc12 | 32 | > 32000 | – | – | – | – | –
NNC(=O)c1[nH]c2ccc(Cl)cc2c1S(=O)(=O)c1ccccc1 | > 200 | 10 | >20000 | – | – | – | –
Cc1cc(C)cc(S(=O)(=O)c2c(C(N)=O)[nH]c3ccc(C(C)O)cc23)c1 (stereo unspecified) | > 200 | 25 | >8000 | – | – | – | –
CCOC(=O)c1cc2ccccc2n1S(=O)(=O)c1ccccc1[N+](=O)[O-] | > 200 | > 200000 | – | – | – | – | –
NNC(=O)c1[nH]c2ccc(Cl)cc2c1Sc1cc(Cl)ccc1N | 13 | > 13000 | – | – | – | – | –
CC(C)OC(=O)c1cn(S(=O)(=O)c2ccccc2)c2ccccc12 | 54 | > 54000 | – | – | – | – | –
NC(=O)c1[nH]c2ccc(Cl)cc2c1S(=O)(=O)c1cc(Cl)ccc1N | 4.6 | 40 | 115 | – | – | – | –
CCOC(=O)c1[nH]c2ccc(Cl)cc2c1S(=O)(=O)c1cc(Cl)ccc1N | > 200 | 1900 | 105 | – | – | – | –
CCOC(=O)c1cn(S(=O)(=O)c2ccccc2)c2ccccc12 | 32 | > 32000 | – | – | – | – | –
NC(=O)c1[nH]c2ccc(Cl)cc2c1Sc1c(Cl)cccc1Cl | 61 | 1200 | 51 | – | – | – | –
NC(=O)c1[nH]c2ccc(Cl)cc2c1Sc1ccccc1 | 9 | 20 | 450 | – | – | – | –
CCOC(=O)c1cc2cc(Cl)ccc2n1S(=O)(=O)c1ccc(Cl)cc1 | > 200 | > 200000 | – | – | – | – | –
CC(C)c1ccc(Sc2c(C(N)=O)[nH]c3ccc(Cl)cc23)cc1 | 52 | 1900 | 27 | – | – | – | –
Cc1ccc(Sc2c(C(=O)NN)[nH]c3ccc(Cl)cc23)cc1 | 129 | 1500 | 86 | – | – | – | –
CCOC(=O)c1cc2ccccc2n1S(=O)(=O)c1ccccc1 | > 200 | > 200000 | – | – | – | – | –
Cc1cc(C)cc(Sc2c(C(N)=O)[nH]c3ccc(Cl)cc23)c1 | 0.7 | 6 | 117 | – | – | – | –
CC(C)(C)c1ccc(Sc2c(C(N)=O)[nH]c3ccc(Cl)cc23)cc1 | 45 | 8000 | 6 | – | – | – | –
Cc1ccccc1Sc1c(C(N)=O)[nH]c2ccc(Cl)cc12 | 26 | 300 | 87 | – | – | – | –
